By EC50 is commonly meant the concentration needed to bring the measured effect to its halfway point. A high value points to weaker potency.

Data on 5 compounds can be found in ChEMBL document CHEMBL2157875, “Design, synthesis and in vitro evaluation of a series of α-substituted phenylpropanoic acid PPARγ agonists to further investigate the stereochemistry-activity relationship” (Bioorg Med Chem, 2012).

Holding throughout (format): cell-based
The target in experiment [1] is PPAR delta/gamma (Homo sapiens) (UniProt P37231+Q03181). In words: Selectivity ratio of EC50 for human PPARdelta expressed in human HEK293 cells to EC50 for human PPARgamma expressed in human HEK293 cells.
Experiment [2] deals with T1, Peroxisome proliferator-activated receptor alpha (Homo sapiens, UniProt Q07869).
T1 sequence (Q07869 whole entry): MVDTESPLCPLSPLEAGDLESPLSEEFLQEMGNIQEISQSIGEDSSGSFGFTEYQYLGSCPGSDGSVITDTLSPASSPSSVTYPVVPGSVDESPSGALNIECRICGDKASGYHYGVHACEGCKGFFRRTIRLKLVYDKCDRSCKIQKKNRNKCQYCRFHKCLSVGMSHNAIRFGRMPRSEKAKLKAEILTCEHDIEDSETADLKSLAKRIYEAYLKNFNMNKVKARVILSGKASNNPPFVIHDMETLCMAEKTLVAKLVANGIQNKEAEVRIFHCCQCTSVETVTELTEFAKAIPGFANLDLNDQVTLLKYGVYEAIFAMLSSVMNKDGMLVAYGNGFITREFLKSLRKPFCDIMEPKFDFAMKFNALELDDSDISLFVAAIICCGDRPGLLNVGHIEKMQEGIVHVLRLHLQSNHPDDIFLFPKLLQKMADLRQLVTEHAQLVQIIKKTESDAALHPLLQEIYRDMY
Nature of the experiment: Transactivation of human PPARalpha expressed in human HEK293 cells after 16 to 20 hrs by dual luciferase beta-galactosidase reporter gene assay. In short, it runs like this:
(§1)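 HEK293 cells were grown in DMEM with 5% FBS and antibiotic-antimycotic at 37 °C in 5% CO2. They were co-transfected by calcium phosphate with 50 ng reporter, 20 ng pCMX-β-galactosidase and 15 ng of each receptor plasmid, made up to 150 ng with pGEM carrier. Ligands were added 8 h later and cells harvested about 16–20 h after. Luciferase was normalized to β-galactosidase; means of triplicates.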

In experiment [3] the test system is HEK293. In words: Selectivity ratio of EC50 for human PPARalpha expressed in human HEK293 cells to EC50 for human PPARgamma expressed in human HEK293 cells.
For experiment [4], the target named is T2, Peroxisome proliferator-activated receptor gamma (Homo sapiens, UniProt P37231).
T2 sequence (P37231 whole entry): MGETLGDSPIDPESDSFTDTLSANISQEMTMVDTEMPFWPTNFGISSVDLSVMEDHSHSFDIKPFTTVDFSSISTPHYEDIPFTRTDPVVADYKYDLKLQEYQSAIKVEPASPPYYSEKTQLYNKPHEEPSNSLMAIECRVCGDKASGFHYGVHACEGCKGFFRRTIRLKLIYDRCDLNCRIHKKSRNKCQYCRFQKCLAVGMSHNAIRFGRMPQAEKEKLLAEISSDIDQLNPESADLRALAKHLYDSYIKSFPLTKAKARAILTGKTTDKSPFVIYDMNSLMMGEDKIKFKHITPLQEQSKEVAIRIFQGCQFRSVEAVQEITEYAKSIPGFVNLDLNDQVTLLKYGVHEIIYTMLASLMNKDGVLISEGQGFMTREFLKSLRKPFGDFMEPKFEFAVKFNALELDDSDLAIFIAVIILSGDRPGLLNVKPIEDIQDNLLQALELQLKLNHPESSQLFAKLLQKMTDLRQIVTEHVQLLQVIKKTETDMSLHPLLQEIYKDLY
In words: Transactivation of human PPARgamma expressed in human HEK293 cells after 16 to 20 hrs by dual luciferase beta-galactosidase reporter gene assay. In short, it runs like this:
as §1
For orientation: Reporter assays use an easily measured gene product as a stand-in for the process of interest.

Experiment [5] addresses T3, Peroxisome proliferator-activated receptor gamma (Homo sapiens) (UniProt P37231).
T3 sequence (whole entry): T2 sequence (P37231 whole entry)
In words: Transactivation of human PPARgamma expressed in human HEK293 cells assessed as concentration required for maximum activity after 16 to 20 hrs by dual luciferase beta-galactosidase reporter gene assay. The gist of the method:
as §1

The target of experiment [6] is T4, Peroxisome proliferator-activated receptor delta (Homo sapiens, UniProt Q03181).
T4 sequence (Q03181 whole entry): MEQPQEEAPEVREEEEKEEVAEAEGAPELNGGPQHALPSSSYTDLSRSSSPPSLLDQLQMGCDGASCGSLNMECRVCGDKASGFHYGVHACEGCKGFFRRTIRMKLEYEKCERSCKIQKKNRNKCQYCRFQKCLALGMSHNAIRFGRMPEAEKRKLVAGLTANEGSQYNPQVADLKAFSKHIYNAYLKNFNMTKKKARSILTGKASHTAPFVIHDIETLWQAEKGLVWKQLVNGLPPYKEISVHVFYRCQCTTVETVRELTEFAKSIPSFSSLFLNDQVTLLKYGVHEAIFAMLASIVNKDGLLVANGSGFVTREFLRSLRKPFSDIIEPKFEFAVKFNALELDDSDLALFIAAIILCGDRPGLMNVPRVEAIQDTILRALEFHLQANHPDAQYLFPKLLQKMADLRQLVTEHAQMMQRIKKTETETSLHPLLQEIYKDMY
In words: Transactivation of human PPARdelta expressed in human HEK293 cells after 16 to 20 hrs by dual luciferase beta-galactosidase reporter gene assay. In short, it runs like this: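 HEK293 cells grown in DMEM with 5% FBS and antibiotic-antimycotic at 37 °C, 5% CO₂. Calcium phosphate cotransfection per well of 50 ng reporter, 20 ng pCMX-β-galactosidase, 15 ng receptor expression plasmid, pGEM carrier to 150 ng. Ligands added 8 h post-transfection, cells harvested ~16–20 h later. Luciferase normalised to β-galactosidase; means of triplicates.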

In the case of `CCCOc1ccc(C[C@@H](CCc2ccccc2)C(=O)O)cc1CNC(=O)c1ccc(C23CC4CC(CC(C4)C2)C3)cc1`, the Ratio EC50 in experiment [1] and in experiment [3] was 50 in each case. The concentration giving a half-maximal response (EC50) in experiment [2] stood at 1760 nM; in experiment [4], 34 nM. In experiment [5], the Activity amounted to 1 µM.

For `CCCOc1ccc(C[C@H](CCc2ccccc2)C(=O)O)cc1CNC(=O)c1ccc(C23CC4CC(CC(C4)C2)C3)cc1`, the Ratio EC50 in experiment [1] and in experiment [3] was 50 each time. Moreover, the EC50 in experiment [2] was 770 nM; in experiment [4] it was 9.2 nM. Also, the Activity in experiment [5] came to 0.05 µM.

For the compound `CCCOc1ccc(C[C@H](CC)C(=O)O)cc1CNC(=O)c1ccc(C23CC4CC(CC(C4)C2)C3)cc1`, a half-maximal response in experiment [6] (EC50) required 130 nM.

Turning to `CCCOc1ccc(C[C@@H](CC2CCCCC2)C(=O)O)cc1CNC(=O)c1ccc(C23CC4CC(CC(C4)C2)C3)cc1`, the Ratio EC50 in experiment [1] and in experiment [3] was 240 in each case. In experiment [4], this compound had an EC50 of 12 nM. In experiment [5], the Activity worked out at 1 µM.

As for `CCCOc1ccc(C[C@H](CC2CCCCC2)C(=O)O)cc1CNC(=O)c1ccc(C23CC4CC(CC(C4)C2)C3)cc1`, the Ratio EC50 in experiment [1] and in experiment [3] was 240 each time. In addition, the response in experiment [4] was half-maximal at 22 nM (EC50). Further, the Activity in experiment [5] was determined as 1 µM.
